# Measurements: ChEMBL document CHEMBL1123755, “Conformationally defined adrenergic agents. 5. Resolution, absolute configuration, and pharmacological characterization of the enantiomers of 2-(5,6-dihydroxy-1,2,3,4-tetrahydro-1-naphthyl)imidazoline: a potent agonist at alpha-adrenoceptors” (J Med Chem, 1987)
# Columns and labels:
# [1] = target: T1, Adrenergic receptor alpha-1 (Rattus norvegicus, UniProt P15823+P23944+P43140); experiment: Binding affinity for alpha-1 adrenergic receptor in rat liver using [3H]prazosin.
# T1 sequence (P15823 whole entry): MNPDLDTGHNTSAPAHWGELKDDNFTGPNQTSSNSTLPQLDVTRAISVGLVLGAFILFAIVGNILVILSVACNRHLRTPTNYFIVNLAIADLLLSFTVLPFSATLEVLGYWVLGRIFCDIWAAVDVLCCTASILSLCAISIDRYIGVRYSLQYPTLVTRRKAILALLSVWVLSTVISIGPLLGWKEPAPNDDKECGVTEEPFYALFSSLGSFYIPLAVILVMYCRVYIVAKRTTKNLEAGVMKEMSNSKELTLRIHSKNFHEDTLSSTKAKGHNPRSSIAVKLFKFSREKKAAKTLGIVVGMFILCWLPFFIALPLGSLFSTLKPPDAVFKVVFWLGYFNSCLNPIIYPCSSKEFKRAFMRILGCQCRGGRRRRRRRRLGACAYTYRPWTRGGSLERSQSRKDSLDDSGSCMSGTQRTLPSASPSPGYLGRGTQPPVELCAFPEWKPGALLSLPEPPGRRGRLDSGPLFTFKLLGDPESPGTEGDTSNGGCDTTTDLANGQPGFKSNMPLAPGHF
# T1 sequence (P23944 whole entry): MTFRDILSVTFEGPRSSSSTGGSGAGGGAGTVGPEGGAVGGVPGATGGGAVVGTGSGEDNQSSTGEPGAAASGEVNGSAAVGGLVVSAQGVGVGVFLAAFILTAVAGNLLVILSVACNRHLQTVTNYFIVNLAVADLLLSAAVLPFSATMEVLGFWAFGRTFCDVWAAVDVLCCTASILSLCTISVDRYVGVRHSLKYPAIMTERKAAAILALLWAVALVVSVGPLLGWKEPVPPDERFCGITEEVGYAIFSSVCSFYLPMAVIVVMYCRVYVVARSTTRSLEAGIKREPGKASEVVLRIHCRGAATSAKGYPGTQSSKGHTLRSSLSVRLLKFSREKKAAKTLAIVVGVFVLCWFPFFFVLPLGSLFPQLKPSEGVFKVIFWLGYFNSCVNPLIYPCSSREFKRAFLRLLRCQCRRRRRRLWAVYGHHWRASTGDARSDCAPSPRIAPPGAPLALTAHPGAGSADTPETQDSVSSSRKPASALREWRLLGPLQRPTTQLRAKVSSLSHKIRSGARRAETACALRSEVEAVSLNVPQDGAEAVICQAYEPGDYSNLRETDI
# T1 sequence (P43140 whole entry): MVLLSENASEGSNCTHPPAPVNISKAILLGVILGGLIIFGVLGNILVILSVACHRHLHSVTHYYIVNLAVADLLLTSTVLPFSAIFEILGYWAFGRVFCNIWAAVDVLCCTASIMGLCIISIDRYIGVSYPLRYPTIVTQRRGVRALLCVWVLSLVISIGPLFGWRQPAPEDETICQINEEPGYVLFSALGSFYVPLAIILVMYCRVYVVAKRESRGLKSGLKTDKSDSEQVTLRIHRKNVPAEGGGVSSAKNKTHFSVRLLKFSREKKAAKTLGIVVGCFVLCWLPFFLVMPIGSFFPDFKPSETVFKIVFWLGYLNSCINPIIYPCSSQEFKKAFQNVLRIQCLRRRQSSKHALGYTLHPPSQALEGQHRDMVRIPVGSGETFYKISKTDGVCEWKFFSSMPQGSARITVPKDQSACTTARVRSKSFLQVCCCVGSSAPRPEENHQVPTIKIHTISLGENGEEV
# How it was run: (§1)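 Pooled male Sprague–Dawley rat liver membranes (50–150 µg/mL protein) in 50 mM Tris-HCl pH 7.7. [3H]prazosin, 50 min at 25 °C, 1.0 mL final volume; nonspecific binding with phentolamine 10⁻⁵ M. GF/B filtration, scintillation counting. At least four concentrations (10⁻¹⁰–10⁻³ M) run in duplicate; IC50 by logit plot; Ki by Cheng–Prusoff.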
# [2] = Ratio of ED50 of norepinephrine to that in PBZ-DSV; assay type: functional
# How it was run: (§2)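 Dog saphenous vein strips in Krebs buffer (pH 7.40, 95% O2/5% CO2, 37 °C), 2 g preload, isometric contraction. After equilibration and maximal NE (10⁻⁴ M) contraction, washed 60 min, exposed to PBZ 10⁻⁷ M for 30 min, washed 60 min. Control cumulative NE curve, then after 45–60 min washout, cumulative agonist curve. Molar ED50; index = ED50 NE / ED50 compound; Emax as % of NE maximum.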
# [3] = Ratio of ED50 of norepinephrine to that in rabbit aorta.; assay type: functional
# How it was run: (§3)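 Helical rabbit aortic strip in 10-mL bath of Krebs buffer (pH 7.4, 37 ± 0.5 °C), 2 g initial tension, force-transducer contraction. Cumulative dose–response to NE (10⁻⁸ to 10⁻³ M), each dose to plateau. Washed every 10–15 min for 60–90 min and reset to 2 g before the test compound series. Molar ED50; index = ED50 NE / ED50 compound; Emax as % of NE maximum.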
# [4] = E max value expressed as percent maximum response of the tissue(PBZ-DSV) to norepinephrine; how it was run: as §2
# [5] = E max value expressed as percent maximum response of the tissue(rabbit aorta) to norepinephrine; assay type: tissue-based; how it was run: as §3
# [6] = target: T2, Adrenergic receptor alpha-2 (Rattus norvegicus, UniProt P22086+P19328+P22909); experiment: Binding affinity for alpha-2 adrenergic receptor in rat cortex using [3H]rauwolscine.
# T2 sequence (P22086 whole entry): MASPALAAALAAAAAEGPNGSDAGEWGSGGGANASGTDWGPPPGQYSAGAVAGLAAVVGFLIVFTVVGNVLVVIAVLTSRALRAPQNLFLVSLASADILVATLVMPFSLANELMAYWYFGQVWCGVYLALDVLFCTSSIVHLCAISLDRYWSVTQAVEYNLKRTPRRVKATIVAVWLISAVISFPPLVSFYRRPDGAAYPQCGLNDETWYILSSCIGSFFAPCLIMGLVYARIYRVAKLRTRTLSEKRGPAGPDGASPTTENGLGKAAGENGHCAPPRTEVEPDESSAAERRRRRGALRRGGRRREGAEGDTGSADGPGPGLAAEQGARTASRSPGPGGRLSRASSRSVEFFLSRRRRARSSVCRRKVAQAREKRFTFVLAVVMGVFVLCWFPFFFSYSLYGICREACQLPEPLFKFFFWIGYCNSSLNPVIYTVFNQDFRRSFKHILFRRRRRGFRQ
# T2 sequence (P19328 whole entry): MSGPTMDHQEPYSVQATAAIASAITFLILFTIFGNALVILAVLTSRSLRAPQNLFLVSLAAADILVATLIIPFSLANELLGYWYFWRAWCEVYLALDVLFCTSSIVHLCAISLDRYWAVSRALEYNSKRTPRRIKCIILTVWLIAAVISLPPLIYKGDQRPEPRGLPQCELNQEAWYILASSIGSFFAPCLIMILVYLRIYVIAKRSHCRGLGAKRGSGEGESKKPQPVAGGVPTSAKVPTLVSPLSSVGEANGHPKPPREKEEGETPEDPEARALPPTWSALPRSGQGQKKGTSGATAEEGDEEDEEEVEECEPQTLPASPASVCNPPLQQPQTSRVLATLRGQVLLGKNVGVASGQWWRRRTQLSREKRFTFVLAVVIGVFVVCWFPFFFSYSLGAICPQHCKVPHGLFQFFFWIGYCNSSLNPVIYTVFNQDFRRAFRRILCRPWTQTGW
# T2 sequence (P22909 whole entry): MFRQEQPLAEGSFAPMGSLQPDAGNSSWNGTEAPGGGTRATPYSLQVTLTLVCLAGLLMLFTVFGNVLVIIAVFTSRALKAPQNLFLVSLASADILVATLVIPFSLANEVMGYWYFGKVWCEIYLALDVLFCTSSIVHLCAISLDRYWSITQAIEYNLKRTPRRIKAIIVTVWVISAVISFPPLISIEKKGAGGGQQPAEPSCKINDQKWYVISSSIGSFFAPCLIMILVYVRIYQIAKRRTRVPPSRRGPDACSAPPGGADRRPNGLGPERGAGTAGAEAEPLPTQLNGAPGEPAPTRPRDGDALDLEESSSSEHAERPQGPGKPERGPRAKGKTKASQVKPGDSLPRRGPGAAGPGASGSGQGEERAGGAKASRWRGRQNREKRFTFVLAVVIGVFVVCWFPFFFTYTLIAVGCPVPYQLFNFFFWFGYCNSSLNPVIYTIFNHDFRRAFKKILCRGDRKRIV
# How it was run: as §1, with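 “cerebral cortex” for “liver”, “[3H]rauwolscine, 2 h” for “[3H]prazosin, 50 min”, “0” for “25”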
SMILES,Ki [1],Index [2],Index [3],E max [4],E max [5],Ki [6]
Oc1ccc2c(c1O)CCC[C@@H]2C1=NCCN1,0.817 µM,15.4,1,74,94,0.028 µM
Oc1ccc2c(c1O)CCC[C@H]2C1=NCCN1,0.523 µM,248,29,102,128,0.00055 µM
Oc1ccc2c(c1O)CCCC2C1=NCCN1 (racemic),–,184,13,102,114,–
